Only some compounds are listed: those with a hit (about 2.4% of all), similar ones and a draw of the others.
Rin1-Abl PPI inh = human Rin1-Abl interaction inhibition; TR-FRET Rin1/Abl binding, biochemical; inhibition, % at 7.35 µM; hit rate 0.4% among 360,000; in the data active = inhibition above about 5%, passing the limit was not always enough
TPT1 inh = inhibitors of Candida albicans tRNA 2'-phosphotransferase TPT1; hit rate 0.81% among 300,000; recombinant caTPT1, FP RNA substrate dephosphorylation; AID 1962; inhibition, % at 5 µM;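 active = inhibition above the mean of all tested compounds plus 3 SD, set per screening campaign, cut at about 24% in these data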;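 note: plate controls were DMSO alone for no effect and ferristatin control at 100 nM for full effect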
HNF4A DNA FP = change in binding of human HNF4 alpha to DNA; hit rate 0.3% among 360,000; activity change, % at 10 µM; AID 1224865; HNF4a-FITC DNA binding, fluorescence polarization, 1 h; in the data active = activity change above about 30%, passing the limit was not always enough
Neddylation inh = blocks human cullin neddylation | hit rate 0.58% among 360,000 | TR-FRET cullin neddylation, biochemical | inhibition, % at 25 µM; in the data active = inhibition above about 36%
CSN inh = blocks human CSN-mediated cullin deneddylation; inhibition, % at 12.5 µM; Q92905; hit rate 0.38% among 360,000; AID 651999; Purified CSN, SCF-Nedd8-OG deneddylation, fluorescence polarization;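 active = pattern-corrected inhibition above about 35%, with an unprinted fluorescence ratio check between 0.5 and 1.5, limit read from the data, passing the limit was not always enough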;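 note: 0% = enzyme with substrate and 100% = substrate without enzyme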
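Detection – fluorescence polarization · System – HEK293T-derived human Csn5 enzyme · Controls – substrate-only high control, full reaction low control · Timing – 90 min, room temperature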
Rpn11 inh = inhibitors of human proteasome Rpn11; O00487; human 26S proteasome, Ub4-pepOG fluorescence polarization; 20S core pre-blocked with epoxomicin; inhibition, % at 20 µM; hit rate 0.59% among 360,000; AID 588493;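 active = inhibition at 20 µM, scaled to each plate's controls, above about 33%, limit read from the data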
TPT1 inh confirm = confirmation of Candida albicans TPT1 inhibitors | shares compounds with TPT1 inh | recombinant caTPT1, fluorescence polarization, RNase T1 coupled | inhibition, % at 5 µM | hit rate 74% among 2,400;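 active = inhibition above the primary screen limit, the mean inhibition of all tested compounds plus 3 SD, cut at about 25% in these data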
RNase T1 counter = blocks Aspergillus oryzae RNase T1, a TPT1 counter-screen; shares compounds with TPT1 inh; RNase T1 cleavage, fluorescence polarization, 1536-well; inhibition, % at 5 µM; hit rate 83% among 2,400; AID 2153;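 active = inhibition above the solvent-only control well mean plus 3 SD, limit set per screening run, cut at about 23% in these data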;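 note: plate controls were DMSO wells with enzyme for no effect and wells without RNase T1 for full effect; inhibitors block cleavage so intact labeled substrate keeps polarization high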
Target sequence (P00651 whole entry, looked up): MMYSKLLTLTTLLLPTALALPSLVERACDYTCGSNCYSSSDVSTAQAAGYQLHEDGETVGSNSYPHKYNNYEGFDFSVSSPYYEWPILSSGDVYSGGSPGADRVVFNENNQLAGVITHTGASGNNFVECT
* marks the source's active call; other numbers are inactive results; nt = no result given.

SMILES	Rin1-Abl PPI inh	TPT1 inh	HNF4A DNA FP	Neddylation inh	CSN inh	Rpn11 inh	TPT1 inh confirm	RNase T1 counter
Cc1ccc(NS(=O)(=O)c2c(C(=O)N3CCCCCC3)c(C)n(C)c2C)cc1C	3	2	8	-56	1	-3	nt	nt
COc1ccccc1/C=C/C=N/NC(=O)c1ccc2nc[nH]c2c1	nt	1	nt	nt	nt	nt	nt	nt
CSc1nsc(/C=C/Nc2ccc(O)cc2C)c1C#N	3	26*	111	-8	17	nt	22	33*
Cc1ccc(N2C(=O)CS/C2=C(\C(Cl)=C(Cl)Cl)[N+](=O)[O-])cc1	-1	93*	21	-12	5	37	43*	51*
COc1ccc(OC)c(NC(=O)CSc2ncnc3sc(C)cc23)c1	2	nt	-6	-40	30	3	nt	nt
CCOc1cc2c(C#N)c(N3CCCC3)nc(N)c2c(N)n1	1	5	5	6	1	9	nt	nt
Cc1nnc(N/N=C/c2ccco2)n1N	0	70*	1	-4	-4	4	11	17
CCNc1ccc(Br)cc(C(=O)/C=C/c2ccc(Cl)cc2)c1=O	5	64*	-1	8	32	31	46*	71*
O=C(COc1ccccc1)c1cn(CC(=O)N2CCOCC2)c2ccccc12	-2	27*	8	1	16	14	26*	37*
CCN(CC(=O)Nc1cc(Cl)ccc1OC)CC(=O)NC1CCS(=O)(=O)C1 (configuration not stated)	-1	-2	2	3	2	4	nt	nt
COc1ccc(NC(=O)COC(=O)CCCN2C(=O)c3ccccc3C2=O)cc1Cl	-4	4	5	-5	3	2	nt	nt
Cc1nc2ccccc2c(=O)n1/N=C/c1ccc2ccccc2c1O	-3	54*	1	8	7	4	26*	35*
O=C(NN1C(=O)/C(=C/c2ccc(O)cc2)SC1=S)c1ccccc1O	-3	55*	106*	-69	101	nt	65*	72*
O=C(CNC(=O)c1ccco1)N/N=C/c1cccs1	1	2	-6	-5	4	-1	nt	nt
COC(=O)c1cc(CNC(=O)Cc2ccsc2)ccc1OC	3	1	0	2	3	4	nt	nt
CCN1C(=O)S/C(=C\c2ccc(N3CCOCC3)cc2C)C1=O	-2	39*	27	-19	23	36	55*	69*
CN(C)c1ccc(/C=C(\NC(=O)c2ccccc2)C(=O)NCc2cccnc2)cc1	-3	51*	3	-4	19	37	68*	84*
Clc1ccc(-c2nc3cc(CN4CCCCC4)ccc3o2)cc1	-3	nt	1	-20	3	-9	nt	nt
Oc1sc(C=Nc2ccc(F)cc2)c2ccccc12	-2	128*	36*	13	12	nt	110*	109*
N=c1c(C(=O)NCc2ccccc2)cc2c(=O)n3ccccc3nc2n1Cc1ccco1	-7	4	-2	nt	9	12	nt	nt
COC(CNC(=O)C1CCCN1C(=O)OCc1ccccc1)OC (configuration not stated)	-2	43*	-7	2	-1	-3	5	7
COc1nc(-c2ccccc2)ccc1-c1noc(-c2ccccc2)n1	-1	-1	6	-120	8	14	nt	nt
CCN1C(=O)c2cccc3c(NC(=O)c4ccc5c(c4)OCCO5)ccc1c23	-4	47*	60*	-48	20	nt	65*	72*

Screening data deposited in PubChem by several laboratories.
